Screening results deposited in PubChem BioAssay by Broad Institute.
ERAP1 HTS inh – human ERAP1 aminopeptidase inhibitors, primary screen, biochemical, single point, plate reader. recombinant ERAP1, Leu-AMC fluorescence, 60 min. inhibition, % at 10.7 µM. 340,000 tested, 0.15% active. AID 652197, 2013;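 active = mean replicate inhibition of at least 30%, or all replicates individually reaching that 30% level; inactive = mean below 30% and not every replicate reaching it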;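 also: 0% = neutral control wells and 100% = L-leucinethiol positive control wells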
S100A4 MyoIIA – inhibitors of S100A4-myosin IIA peptide binding, primary screen, biochemical, fluorescence polarization, TAMRA-MyoIIA peptide. 360,000 tested, 0.14% active. inhibition, % at 10.7 µM. Protein S100-A4 (Homo sapiens), P26447. AID 652163, 2013;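 active = mean inhibition of at least 70% across replicates, with every replicate also reaching that level; inconclusive = mean inhibition reaches 70% but some replicates fall short; inactive = mean inhibition below 70%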
Target sequence (P26447 whole entry, looked up): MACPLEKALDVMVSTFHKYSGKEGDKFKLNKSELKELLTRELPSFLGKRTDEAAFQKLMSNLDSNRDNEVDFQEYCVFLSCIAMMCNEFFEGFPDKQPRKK
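Test system: S100A4 monomer protein. Medium: HEPES buffer with Ca2+, pH 7.2. Reagent: fluorescent myosin IIA peptide, 5 nM. Compound dosing: single-point compound testing. Timing: 5 min between mix addition and reading. Benchmarks: DMSO neutral and TFP positive wells.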
AF4-AF9 inh – inhibitors of AF4 peptide binding to AF9, primary screen, biochemical, AlphaScreen, biotin-AF4 peptide, FLAG-AF9, single point; Protein AF-9 (Homo sapiens), P42568; inhibition, % at 10 µM; 350,000 tested, 0.47% active;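 active = every replicate reaching a set inhibition limit, whatever the replicate mean, cut at about 25% in these data; inconclusive = mean inhibition reaches that limit but some replicates miss it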;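 also: 0% = plate neutral control median and 100% = total signal loss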
E-sel inducer – E-selectin induction in HUVECs, primary screen, imaging, HUVEC, immunofluorescence imaging, single point. P16581. normalized: neutral wells 0, TNF-alpha wells 100. activation, % at 7.58 µM. 260,000 tested, 0.37% active. AID 686992, 2013;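 active = mean E-selectin-positive cell signal at least 10% of the positive control, reached in at least 60% of replicates, without over 20% cell loss; inconclusive = no rule given, readout overlaps actives, possibly toxicity-flagged; inactive = the rest, including those meeting only one limit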
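Test system: HUVEC; input: 3,000 HUVEC/well; measured by: immunofluorescence imaging; read-out: % PE-positive cells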
SIRT5 inh – SIRT5 desuccinylase inhibitors, primary screen, biochemical, fluorescence imaging, single point, set 5 | NAD-dependent protein deacylase sirtuin-5, mitochondrial (Homo sapiens), Q9NXA8 | Purified SirT5, succinyl-peptide AMC, trypsin-coupled fluorescence | inhibition, % at 15 µM | 330,000 tested, 1.1% active | AID 652115, 2013; in the data active = inhibition above about 15%; inconclusive = no clear call, values can overlap the other calls
Target sequence (Q9NXA8 whole entry, looked up): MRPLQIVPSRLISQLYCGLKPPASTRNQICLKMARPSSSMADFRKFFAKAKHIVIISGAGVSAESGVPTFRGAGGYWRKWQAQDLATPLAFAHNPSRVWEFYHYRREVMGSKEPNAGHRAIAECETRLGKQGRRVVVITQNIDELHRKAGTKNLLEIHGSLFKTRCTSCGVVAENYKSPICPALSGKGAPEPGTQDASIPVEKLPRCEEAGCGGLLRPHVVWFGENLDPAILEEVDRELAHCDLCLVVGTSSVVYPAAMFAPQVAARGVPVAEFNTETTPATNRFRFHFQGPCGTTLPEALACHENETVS
rRNA inh HTS – reduced GFP signal of wild-type E. coli, primary screen, bacterial rRNA inhibitor project, GFP/RFP fluorescence, OD600, single point; E. coli WT GFP vs humanized-ribosome RFP mutants, 24 h; stronger effect = lower value; DMSO median 0, no signal -100; GFP signal change (wild-type ribosome), % (test concentration not listed); 350,000 tested, 1.6% active; AID 720706, 2013;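 active = significant combined selectivity score with lowered wild-type GFP, culture density cut under 30%, mutant RFP and density less affected; inactive = any of these conditions unmet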
* = called active by the depositor; ? = inconclusive; / = no result shown. Hits are enriched below; roughly 3.4% of the tested compounds scored in any of these assays.

SMILES | ERAP1 HTS inh | S100A4 MyoIIA | AF4-AF9 inh | E-sel inducer | SIRT5 inh | rRNA inh HTS
C[C@@H]1CN([C@@H](C)CO)S(=O)(=O)c2ccc(C#CCC3CCCC3)cc2O[C@H]1CN(C)Cc1cccc(C(=O)O)c1 | -1 | -7 | 5 | / | 17* | /
COc1ccccc1-c1c(C(F)(F)F)oc2c(CN(C)C)c(O)ccc2c1=O | 0 | -3 | -2 | / | 2 | 7
Cc1ccccc1-n1cc(-c2ccc(Br)cc2)nc1SCC(N)=O | / | -6 | 20 | 1 | -3 | -41*
CCNC(=O)[C@H]1[C@H](CO)[C@H]2Cn3c(ccc(-c4cccnc4)c3=O)[C@@H]1N2Cc1ccccc1 | 0 | 3 | 1 | 0 | -1 | 5
Cc1c(CC(=O)NCCC(=O)O)c(=O)oc2cc3occ(-c4ccccc4)c3cc12 | 1 | -3 | -2 | 40* | -3 | -22
Cc1c(CC(=O)N[C@@H](C)C(=O)O)c(=O)oc2cc3occ(-c4ccccc4)c3cc12 | 3 | -4 | 1 | 0 | 1 | -4
CC(C)(C)c1ccc(C(=O)NCCC(=O)NCc2ccc(F)cc2)cc1 | -3 | -5 | -2 | 0 | 15* | 0
C[C@H]1CN([C@@H](C)CO)C(=O)c2cc(C#CC3CC3)cnc2O[C@H]1CN(C)C(=O)c1ccccc1 | 1 | -6 | -3 | 0 | -2 | 0
COc1ccc(CN(C)C[C@H]2Oc3ccc(NS(=O)(=O)c4cn(C)cn4)cc3CC(=O)N([C@H](C)CO)C[C@@H]2C)cc1 | -1 | -1 | 1 | -18 | -1 | 4
O=C(CCCSc1nc2ccccc2[nH]1)NC(c1ccccc1)c1ccccc1 | 1 | -3 | -1 | / | / | -40*
CC(=O)N(C)C[C@H]1Oc2cc(C#Cc3ccncc3)ccc2S(=O)(=O)N([C@H](C)CO)C[C@H]1C | -2 | -6 | -6 | 0 | 4 | 2
Cc1cc(C)c(S(=O)(=O)NCc2ccc3c(c2)cc(C)n3C)c(C)c1 | -3 | 83* | 1 | / | -2 | -4
CCNC(=O)/C=C/c1ccccc1[N+](=O)[O-] | 2 | -2 | -2 | 31* | 0 | 6
Cc1ccc(S(=O)(=O)Nc2ccc3c(c2)C(=O)N([C@H](C)CO)C[C@H](C)[C@H](CN(C)C(=O)Cc2ccccc2)OCCCC[C@H](C)O3)cc1 | 0 | -1 | 2 | / | 16* | -1
CCCN1C(=O)/C(=C/c2nc3ccccc3c(=O)[nH]2)c2ccccc21 | 6 | 0 | 1 | / | 2 | 13
CC(C)(C)NC(=O)/C=C/c1cccs1 | 3 | -1 | -2 | 1 | -1 | 10
C[C@@H]1CN([C@@H](C)CO)C(=O)Cc2cc(NC(=O)Nc3ccc(C(F)(F)F)cc3)ccc2O[C@@H]1CN(C)S(=O)(=O)c1cccs1 | 1 | -2 | 1 | 12 | 1 | -2
COc1ccc([Si](C)(C)[C@H]2[C@H](CCO)O[C@@]3(C(=O)N(Cc4ccc(NC(C)=O)cc4)c4ccccc43)[C@@H]2C)cc1 | 0 | -1 | 2 | / | 21* | /
Cc1cccc(CN2CCN(C3CN(Cc4cn(Cc5cccc(Cl)c5)nn4)S(=O)(=O)C3)CC2)c1 (centres undefined) | / | -4 | 3 | 2 | 3 | -36*
COc1cccc(NC(=O)N2C[C@H](O)COC[C@H]3O[C@H](CC(=O)NC4CCC4)CC[C@@H]32)c1 | -1 | -2 | -4 | 0 | 1 | 1
O=C(CSc1nc2ccccc2[nH]1)Nc1cccc(S(=O)(=O)N2CCOCC2)c1 | 2 | 1 | -14 | / | -1 | -36*
COc1ccc(CN(C)C[C@H]2Oc3ccc(NS(=O)(=O)c4ccccc4)cc3CC(=O)N([C@H](C)CO)C[C@H]2C)cc1 | -4 | -8 | 1 | 0 | 2 | 1
Cc1noc(C)c1NC(=O)N(C)C[C@H]1Oc2ccc(NS(C)(=O)=O)cc2CC(=O)N([C@@H](C)CO)C[C@H]1C | / | / | / | -2 | / | 1
C[C@H]1CN([C@@H](C)CO)C(=O)c2cc(NS(=O)(=O)c3ccc(F)cc3)ccc2O[C@H]1CN(C)Cc1ccc(C(=O)O)cc1 | 1 | 14 | -1 | 12 | -5 | 4
O=C(CSc1nc2ccccc2s1)NCc1ccc2c(c1)OCO2 | / | / | / | 2 | / | /
SMILES | ERAP1 HTS inh | S100A4 MyoIIA | AF4-AF9 inh | E-sel inducer | SIRT5 inh | rRNA inh HTS
CCCNC(=O)N1CC2(CN(Cc3cccc(OC)c3)C2)c2c([nH]c3cc(OC)ccc23)[C@@H]1CO | 8 | 9 | 32* | -1 | 8 | -3
CCCCCCC[C@H](N)[C@H](O)C(=O)N(C)[C@@H](CCS(C)=O)C(=O)N[C@@H](Cc1ccc(O)cc1)C(=O)N[C@@H](Cc1ccc(O)cc1)C(=O)O (some centres undefined) | 50* | 4 | 1 | 0 | / | 6
CCOc1ccccc1N(CC(=O)Nc1ccccc1F)S(=O)(=O)c1ccccc1 | -1 | -3 | 3 | 0 | -2 | -19*
O=C(N/N=C/c1ccco1)c1cc(-c2ccc(Cl)s2)[nH]n1 | -1 | -4 | -2 | / | -1 | -26*
O=C(CN1CCOCC1)N[C@H]1CC[C@H](CCNS(=O)(=O)c2ccccc2F)O[C@H]1CO | -1 | 9 | -1 | -1 | -1 | 5
Cc1ccc(S(=O)(=O)Nc2ccccc2CNc2ccc(Br)cn2)cc1 | / | / | / | 0 | / | /
CC(=O)N1[C@H](C(=O)N[C@H](C)c2ccccc2)[C@@H](CO)[C@@H]2Cn3c(cccc3=O)[C@@H]21 | 0 | 110* | 0 | 0 | 6 | -3
NC(=O)NCC#Cc1ccc2c(c1)[C@]1(C(=O)N2)[C@H](c2ccccc2OCCO)N2[C@H](c3ccccc3)[C@H](c3ccccc3)OC(=O)[C@H]2[C@@H]1C(=O)N1CCN(c2ncccn2)CC1 | -2 | -7 | 1 | / | 21* | /
COc1ccccc1NC(=O)N(C)C[C@H]1Oc2ncc(C#CCN(C)C)cc2C(=O)N([C@@H](C)CO)C[C@H]1C | 2 | -3 | -13 | 0 | 9 | 5
COc1ccc([Si](C)(C)[C@@H]2[C@@H](CCO)O[C@]3(C(=O)N(Cc4ccc(NC(C)=O)cc4)c4ccccc43)[C@H]2C)cc1 | 2 | 11 | 3 | / | 1 | /
C[C@@H]1CN([C@@H](C)CO)C(=O)c2cc(C#Cc3cccc(F)c3)cnc2O[C@@H]1CN(C)C(=O)C1CCCCC1 | -4 | -9 | 2 | 0 | 8 | 0
COc1ccc2c3c([nH]c2c1)[C@H](CO)N(C(=O)C1CC1)CC31CN(C(=O)c2ccncc2)C1 | 2 | -5 | 1 | 0 | 15* | 5
CC(=O)c1cccc(NC(=O)COC(=O)C2CCCN2C(=O)c2cccs2)c1 (centres undefined) | 0 | -5 | 2 | -1 | / | -18*
